# Test results from ChEMBL document CHEMBL4321829, “Chagas Disease Drug Discovery: Multiparametric Lead Optimization against Trypanosoma cruzi in Acylaminobenzothiazole Series” (J Med Chem, 2019).
# Activity calls are given as the source filed them. No cut-off for these calls is given here.
# Legend:
# [1] = tested on: Trypanosoma cruzi; test: Antitrypanosomal activity against Trypanosoma cruzi Tulahuen C4 trypomastigotes harboring beta-galactosidase infected in mouse 3T3 cells after 90 mins by luminescence based assay; assay type: functional, organism-based; settings: Tulahuen C4, NIH3T3, 1.5 h
# [2] = tested on: Trypanosoma cruzi; test: Antitrypanosomal activity against Trypanosoma cruzi Tulahuen trypomastigotes beta-galactosidase infected in rat H9c2 cells measured after 72 hrs by DRAQ5 DNA dye based confocal microscopic analysis; assay type: functional, organism-based; settings: H9c2, 72 h
# [3] = tested on: H9c2; test: Cytotoxicity against rat H9c2 cells assessed as reduction in cell viability; assay type: cell-based
# [4] = Selectivity index, ratio of IC50 for rat H9c2 cells to IC50 for antitrypanosomal activity against Trypanosoma cruzi Tulahuen trypomastigotes beta-galactosidase infected in rat H9c2 cells; assay type: toxicity, cell-based; settings: read-out: Ratio IC50
# [5] = Intrinsic clearance in CD-1 mouse liver microsomes at 0.5 uM in presence of NADPH measured up to 45 mins by UPLC/MS/MS analysis; assay type: ADME, Microsome; settings: 0.75 h
# Procedure, shortened: (§1)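 Compound at 0.5 μM was incubated with male CD1 mouse or human liver microsomes (0.5 mg/mL in 50 mM potassium phosphate, pH 7.4). The reaction was started with excess NADPH. Samples were taken at 0 and serial times up to 45 min, quenched in acetonitrile with internal standard and analysed by UPLC/MS/MS. Clint (mL/min/g tissue) was derived from t1/2 of parent remaining. Midazolam was the positive control.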
# [6] = Intrinsic clearance in human liver microsomes at 0.5 uM in presence of NADPH measured up to 45 mins by UPLC/MS/MS analysis; assay type: ADME, Microsome; settings: 0.75 h; procedure, shortened: as §1
# [7] = Solubility of compound in FASSIF at 1 mg incubated for 4 hrs by HPLC-UV analysis; assay type: physicochemical
# Procedure, shortened: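 1 mg of solid compound was shaken in 1 mL FaSSIF at pH 6.5, at 900 rpm for 4 h at room temperature. The suspension was filtered and the supernatant quantified by HPLC-UV against a single-point DMSO standard. The dynamic range was 1–1000 μg/mL.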
# [8] = Apparent permeability in MDCK-MDR1 cells at 3 uM after 60 mins by LC-MS/MS analysis; assay type: ADME, cell-based, Canis lupus familiaris; settings: dog
# Procedure, shortened: (§2)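 Papp was measured in MDR1-MDCK monolayers in HBSS at pH 7.4 (n=2), at 3 μM for 60 min. Transport was measured AB and BA, with and without the P-gp inhibitor GF120918. Monolayers were checked by TEER and Lucifer yellow. Analytes were measured by LC-MS/MS as analyte/IS area ratios. Amprenavir, prazosin and propranolol served as references.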
# [9] = Efflux ratio of apparent permeability across […] in MDCK-MDR1 cells at 3 uM after 60 mins by LC-MS/MS analysis; assay type: ADME, cell-based, Canis lupus familiaris; settings: dog, mdck-mdr1, 1 h; procedure, shortened: as §2
# [10] = Ratio of drug level in blood to plasma in mouse at 1 uM after 1 hr by LC-MS/MS analysis; assay type: ADME, cell-free
# Procedure, shortened: (§3)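 Compound at a final 1 μM was mixed into prewarmed mouse or human whole blood at 37 °C. At 0 and 60 min, blood aliquots were lysed with water and matrix-matched with plasma. Samples were precipitated with IS-containing buffer and analysed by LC-MS/MS. The blood/plasma ratio was taken from compound:IS peak-area ratios.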
# [11] = Ratio of drug level in blood to plasma in human at 1 uM after 1 hr by LC-MS/MS analysis; assay type: ADME, cell-free; procedure, shortened: as §3
# [12] = Cmax in C57BL/6 mouse assessed as 5-Fluoro-6-(trifluoromethyl)benzothiazol-2-amine level at 50 mg/kg, po adminstered via gavage as suspension after 15 mins to 24 hrs by LC-MS/MS analysis; assay type: ADME, organism-based; design: dose 50 mg/kg, route oral; settings: in vivo
# Procedure, shortened: (§4)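 Female C57BL/6 mice (n=3) were gavaged with 50 mg/kg parent compound as a 1% methylcellulose suspension. Whole blood was sampled at 15, 30, 45 min and 1, 2, 4, 8 and 24 h, diluted 1/2 with water and frozen.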
# [13] = AUC in C57BL/6 mouse assessed as 5-Fluoro-6-(trifluoromethyl)benzothiazol-2-amine level at 50 mg/kg, po adminstered via gavage as suspension after 15 mins to 24 hrs by LC-MS/MS analysis; assay type: ADME, organism-based; design: dose 50 mg/kg, time upper 24 hr, time lower 0.25 hr, route oral; settings: in vivo; procedure, shortened: as §4
# [14] = Clearance in CD-1 mouse at 5 mg/kg, iv after 5 mins to 24 hrs by LC-MS/MS analysis; assay type: ADME, organism-based; settings: in vivo
# Procedure, shortened: (§5)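 Male CD-1 mice (n=3) received a 5 mg/kg i.v. bolus in 5% DMSO/20% encapsine in saline. Blood was drawn at 5, 15, 30 min and 1, 2, 4, 8 and 24 h, diluted 1/2 with water and frozen.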
# [15] = Volume of drug distribution at steady state in CD-1 mouse at 5 mg/kg, iv after 5 mins to 24 hrs by LC-MS/MS analysis; assay type: ADME, organism-based; settings: in vivo, read-out: Vdss; procedure, shortened: as §5
# [16] = Half life in CD-1 mouse at 5 mg/kg, iv after 5 mins to 24 hrs by LC-MS/MS analysis; assay type: ADME, organism-based; settings: in vivo; procedure, shortened: as §5
# [17] = AUCt in C57BL/6 mouse at 50 mg/kg, po after 15 mins to 24 hrs by LC-MS/MS analysis; assay type: ADME, organism-based; design: dose 50 mg/kg, time upper 24 hr, time lower 0.25 hr, route oral; settings: in vivo
# [18] = Cmax in C57BL/6 mouse at 50 mg/kg, po after 15 mins to 24 hrs by LC-MS/MS analysis; assay type: ADME, organism-based; design: dose 50 mg/kg, route oral; settings: in vivo
# [19] = Tmax in C57BL/6 mouse at 50 mg/kg, po after 15 mins to 24 hrs by LC-MS/MS analysis; assay type: ADME, organism-based; settings: in vivo
# [20] = Protein binding in human plasma at 2 uM after 4 hrs by LC-MS/MS analysis; assay type: ADME, cell-free
# Procedure, shortened: (§6)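 Equilibrium dialysis was run in RED inserts with mouse or human plasma at a final concentration of 2 μM, in triplicate. The receiver side held PBS at pH 7.4. Plates were incubated for 4 h at 37 °C at about 150 rpm. Samples were matrix-matched, protein-precipitated and analysed by LC-MS/MS. %PPB = 100 − (buffer/plasma × 100).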
# [21] = Protein binding in mouse plasma at 2 uM after 4 hrs by LC-MS/MS analysis; assay type: ADME, cell-free; procedure, shortened: as §6
# [22] = Kinetic solubility of compound by charged aerosol detection method; assay type: physicochemical; settings: read-out: Kinetic_solubility
# [23] = tested on: Trypanosoma cruzi; test: Antitrypanosomal activity against tdTomato red expressing Trypanosoma cruzi CL trypomastigotes infected in C57BL/6 mouse at 50 mg/kg administered for 2 days and measured after 4 to 6 days post infection; assay type: functional, organism-based
# Procedure, shortened: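 Baseline footpad fluorescence was imaged on day 2. A single 50 mg/kg dose in 1% carboxymethyl cellulose/0.1% Tween 80 was then given. Imaging was repeated at day 4 or 6. IVA was calculated from the treated versus untreated fluorescence change. Controls were 50 mg/kg benznidazole and untreated mice.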
# [24] = Drug level in C57BL/6 mouse treated with 50 mg/kg, po N-(5-Fluoro-6-(trifluoromethyl)benzothiazol-2-yl)cyclopropanecarboxamide administered as suspension via gavage assessed as compound formation after 15 mins to 24 hrs by LC-MS/Ms analysis; assay type: ADME, organism-based; settings: in vivo; procedure, shortened: as §4
Structure (SMILES),IC50 [2],IC50 [3],selectivity ratio [4],also measured
O=C(Nc1nc2ccc(Cl)cc2s1)C1CC1,0.63 µM,> 50 µM,> 80,IC50 [1]: 0.119 µM; CLH [5]: 2.51 mL/min/g; CLH [6]: 9.57 mL/min/g
O=C(Nc1nc2cccc(Cl)c2s1)C1CC1,24 µM,> 50 µM,> 2,
Cc1cc2nc(NC(=O)C3CC3)sc2cc1C(F)(F)F,26 µM,36 µM,1,
CC(=O)N(CCCN(C)C)c1nc2ccc(C)cc2s1,,,,IC50 [1]: 0.236 µM
CCN(C(=O)C1CC1)c1nc2ccc(Cl)cc2s1,> 50 µM,> 50 µM,1,
O=C(CCO)Nc1nc2ccc(Cl)cc2s1,14 µM,> 50 µM,> 3,
N#Cc1cc2nc(NC(=O)C3CC3)sc2cc1C(F)(F)F,> 50 µM,15.5 µM,,
O=C(C1CC1)N(CCO)c1nc2ccc(Cl)cc2s1,> 50 µM,> 50 µM,1,
CCS(=O)(=O)c1cc2sc(NC(=O)C3CC3)nc2cc1F,42 µM,> 50 µM,> 1,
CCCC(=O)Nc1nc2ccc(Cl)cc2s1,4.73 µM,> 50 µM,> 11,
O=C(Nc1nc2ccc(Cl)cc2s1)C1COC1,4.4 µM,> 50 µM,> 11,
O=C(Nc1nc2ccc(F)cc2s1)C1CC1,4.22 µM,> 50 µM,> 12,
O=C(Nc1nc2c(Cl)cccc2s1)C1CC1,> 50 µM,> 50 µM,,
Cc1ccc2nc(NC(=O)C3CC3)sc2c1,4.52 µM,> 50 µM,> 11,
COc1cc2nc(NC(=O)C3CC3)sc2cc1C(F)(F)F,20 µM,> 50 µM,> 2.5,
Clc1ccc2nc(NCC3CC3)sc2c1,27 µM,> 50 µM,> 2,
CNS(=O)(=O)c1cc2sc(NC(=O)C3CC3)nc2cc1F,26 µM,> 50 µM,> 2,
CCOc1ccc2nc(NC(=O)C3CC3)sc2c1,2.5 µM,> 50 µM,> 20,
Nc1nc2cc(F)c(C(F)(F)F)cc2s1,,,,Drug metabolism [24]: Metabolite_Detected
O=C(Nc1nc2ccc(Cl)cc2s1)C1CCOC1 (stereo unspecified),4.4 µM,> 50 µM,> 11,
O=C(CC1CC1)Nc1nc2ccc(Cl)cc2s1,5.4 µM,> 50 µM,> 9,
O=S(=O)(Nc1nc2ccc(C(F)(F)F)cc2s1)C1CC1,> 50 µM,6.6 µM,< 0.13,
CC(C)(C)c1ccc2nc(NC(=O)C3CC3)sc2c1,7.85 µM,32 µM,4,
CN(C(=O)C1CC1)c1nc2ccc(Cl)cc2s1,25 µM,> 50 µM,> 2,
CCCCN(C(=O)C1CC1)c1nc2ccc(Cl)cc2s1,> 50 µM,> 50 µM,1,
CN(C)CCCN(C(=O)c1nc2ccccc2s1)c1nc2ccc(F)cc2s1,,,,IC50 [1]: 0.1 µM
O=C(Nc1nc2cc(C(F)(F)F)c(F)cc2s1)C1CC1,35 µM,46 µM,1,

# Continued by falling IC50 [2], values first:
IC50 [2],Structure (SMILES),IC50 [3],selectivity ratio [4],also measured
2.4 µM,FC(F)(F)c1ccc2nc(N/N=C/C3CC3)sc2c1,13 µM,5,
2.3 µM,N#Cc1cc2sc(NC(=O)C3CC3)nc2cc1F,> 50 µM,> 22,
1.32 µM,O=C(Nc1nc2ccc(Cl)cc2s1)C1CCC1,> 50 µM,> 38,
1.19 µM,CC(C)c1ccc2nc(NC(=O)C3CC3)sc2c1,> 50 µM,> 50,
1 µM,CC(C)(F)C(=O)Nc1nc2cc(F)c(C(F)(F)F)cc2s1,> 50 µM,> 50,
0.95 µM,CC(C)(C)C(=O)Nc1nc2ccc(Cl)cc2s1,> 50 µM,> 52,
0.41 µM,CC(C)C(=O)Nc1nc2ccc(Cl)cc2s1,> 50 µM,> 123,
0.32 µM,O=C(Nc1nc2cc(Cl)ccc2s1)C1CC1,> 50 µM,> 158,
0.25 µM,CC(C)C(=O)Nc1nc2cc(F)c(C(F)(F)F)cc2s1,> 50 µM,> 200,
0.19 µM,O=C(Nc1nc2ccc(OC(F)(F)F)cc2s1)C1CC1,5 µM,28,
0.14 µM,CCc1ccc2nc(NC(=O)C3CC3)sc2c1,> 50 µM,> 357,CLH [5]: 125 mL/min/g; CLH [6]: 10.4 mL/min/g
0.13 µM,CC(C)(F)C(=O)Nc1nc2ccc(C(F)(F)F)cc2s1,> 50 µM,> 384,
0.1 µM,O=C(Nc1nc2ccc(C(F)(F)F)cc2s1)C1CC1,> 50 µM,> 500,CLH [5]: 2.71 mL/min/g; CLH [6]: 0.94 mL/min/g
0.079 µM,O=C(Nc1nc2cc(F)c(C(F)(F)F)cc2s1)C1CC1,> 50 µM,> 630,"CLH [5]: 5.26 mL/min/g; CLH [6]: 0.41 mL/min/g; solubility at 4 h [7]: 51 µg/mL; Papp at 1 h, 3 µM [8]: 17.4 ×10⁻⁶ cm/s; Ratio [9]: 1.5; blood plasma ratio at 1 h, 1 µM [10]: 1.2; blood plasma ratio at 1 h, 1 µM [11]: 0.8; Cmax [12]: 634 ng/mL; AUC [13]: 10065.32 ng·h/mL; clearance [14]: 58.3 mL/min/kg; Vd [15]: 5.73 L/kg; half-life [16]: 0.97 h; AUC(0-t) [17]: 31600 ng·h/mL; Cmax [18]: 3390 ng/mL; Tmax [19]: 1.33 h; PPB [20]: Active; PPB [21]: Active; solubility kinetic [22]: 36 µM; Activity [23]: Active"
0.04 µM,O=C(Nc1nc2ccc([N+](=O)[O-])cc2s1)C1CC1,> 50 µM,> 1200,CLH [5]: 3.06 mL/min/g; CLH [6]: 1.57 mL/min/g
